We go through 16 molecules from ChEMBL document CHEMBL2146366, “Discovery of microsomal triglyceride transfer protein (MTP) inhibitors with potential for decreased active metabolite load compared to dirlotapide” (Bioorg Med Chem Lett, 2011).

Series [1] is described as follows: Fraction unbound in human HepG2 cells by equilibrium dialysis. Format: ADME, cell-based. The essentials: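 Protein binding was measured by equilibrium dialysis under the conditions of the apoB secretion assay in human HepG2 cells, to give unbound fraction.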
For orientation: In equilibrium dialysis free small molecules cross a membrane that holds back macromolecules.

The test system of series [2] is Rattus norvegicus. The experiment in a line: Antiobesity activity in high fat diet-induced obese Sprague-Dawley rat assessed as reduction in body weight at 10 mg/kg, po administered daily for 3 days relative to control. The class given is functional. Further details: scale not given: the % may be the effect or the level left.
For series [3], the system named is Rattus norvegicus. In words: Antiobesity activity in high fat diet-induced obese Sprague-Dawley rat assessed as reduction of food intake at 10 mg/kg, po administered daily for 3 days relative to dirlotapide. Further details: scale not given: the % may be the effect or the level left. The class given is functional. The gist of the method: (§1)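 Male Sprague–Dawley rats (~300 g, n = 5 per group) were acclimatized for seven days to a high-fat diet (45% kcal from fat). They received three consecutive daily oral gavage doses 1.5 h before the dark cycle. Vehicle was SEDDS:H2O 10:90, with SEDDS made of Miglyol 812 10%, triacetin 30%, polysorbate 80 20% and Capmul MCM 30%. Food intake was recorded during dosing, and liver TG was measured afterwards, both against vehicle.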

The subject of series [4] is Rattus norvegicus. In words: Antiobesity activity in high fat diet-induced obese Sprague-Dawley rat assessed as reduction of triglyceride accumulation in liver at 10 mg/kg, po administered daily for 3 days relative to control. The class given is functional. Further details: scale not given: the % may be the effect or the level left. The gist of the method: as §1
Series [5] concerns Rattus norvegicus. The experiment in a line: Antiobesity activity in high fat diet-induced obese Sprague-Dawley rat assessed as reduction of food intake at 10 mg/kg, po administered daily for 3 days relative to control. Further details: scale not given: the % may be the effect or the level left. The class given is functional. The essentials: as §1
Series [6] relates to Rattus norvegicus. In words: Antiobesity activity in high fat diet-induced obese Sprague-Dawley rat assessed as reduction in body weight at 10 mg/kg, po administered daily for 3 days relative to dirlotapide. Format: functional. Further details: scale not given: the % may be the effect or the level left.
For series [7], the system named is Rattus norvegicus. The experiment in a line: Antiobesity activity in high fat diet-induced obese Sprague-Dawley rat assessed as reduction of triglyceride accumulation in liver at 10 mg/kg, po administered daily for 3 days relative to dirlotapide. The class given is functional. Further details: scale not given: the % may be the effect or the level left. The essentials:
as §1

With `CC(C)(C(=O)O)c1ccc(-c2ccccc2C(=O)Nc2ccc3cc(C(=O)N[C@H](C(=O)NCc4ccc(F)cc4)c4ccccc4)ccc3n2)cc1`, the fraction unbound in series [1] is 0.0211.

For `Cn1c(C(=O)N[C@H](C(N)=O)c2ccccc2)cc2cc(NC(=O)c3ccccc3-c3ccc(C(F)(F)F)cc3)ccc21`, the Activity in series [2] came to 108%; in series [3] it was 43%; in series [4], 87%; in series [5] it was 37%; in series [6] it was 115%; in series [7], 112%. Besides, the fraction unbound in series [1] turned out to be 0.23.

In series [1], `CC(CO)Oc1ccc(-c2ccccc2C(=O)Nc2ccc3cc(C(=O)N[C@H](C(=O)N(C)Cc4ccc(F)cc4)c4ccccc4)ccc3n2)cc1` (stereo not given in full) gave a fraction unbound of 0.013.

Regarding `CC(C)c1ccc(-c2ccccc2C(=O)Nc2ccc3cc(C(=O)N[C@H](C(=O)N(C)Cc4ccc(F)cc4)c4ccccc4)ccc3n2)cc1`, the Activity in series [2] is listed as 91%; in series [3] it was 11%; in series [4], 16%; in series [5] it was 38%; in series [6], 8%; in series [7], 70%. The fraction unbound in series [1] is 0.0011.

`CC(C)Oc1ccc(-c2ccccc2C(=O)Nc2ccc3cc(C(=O)N[C@H](C(=O)NCc4ccc(F)cc4)c4ccccc4)ccc3n2)cc1` showed a fraction unbound in series [1] of 0.0061.

As to `CC(C)(C)c1ccc(-c2ccccc2C(=O)Nc2ccc3cc(C(=O)N[C@H](C(=O)NCc4ccc(F)cc4)c4ccccc4)ccc3n2)cc1`, the fraction unbound in series [1] was found to be 0.0023.

Take `CNC(=O)[C@@H](NC(=O)c1cc2cc(NC(=O)c3ccccc3-c3ccc(C(F)(F)F)cc3)ccc2n1C)c1ccccc1`: the Activity in series [2] came out at 106%; in series [3], 43%; in series [4] it was 147%; in series [5] it was 40%; in series [6] it was 115%; in series [7] it was 112%. The molecule also came in with a fraction unbound in series [1] of 0.21.

In the case of `CN(Cc1ccc(F)cc1)C(=O)[C@@H](NC(=O)c1ccc2nc(NC(=O)c3ccccc3-c3ccc(C(F)(F)F)cc3)ccc2c1)c1ccccc1`, the Activity stood at 96% in series [2]; 11% in series [3]; 88% in series [4]; 43% in series [5]; 8% in series [6]; 70% in series [7]. The molecule also yielded a fraction unbound in series [1] of 0.0014.

Molecule `CC(Oc1ccc(-c2ccccc2C(=O)Nc2ccc3cc(C(=O)N[C@H](C(=O)N(C)Cc4ccc(F)cc4)c4ccccc4)ccc3n2)cc1)C(=O)O` (stereo not given in full) had a fraction unbound in series [1] of 0.022.

Consider `CN(Cc1ccc(F)cc1)C(=O)[C@@H](NC(=O)c1ccc2nc(NC(=O)c3ccccc3-c3ccc(OC(C)(C)C)cc3)ccc2c1)c1ccccc1`, for which the Activity in series [2] worked out at 108%; in series [3], 38%; in series [4], 72%; in series [5], 40%; in series [6], 95%; in series [7], 112%.

Consider `CN(Cc1ccc(F)cc1)C(=O)[C@@H](NC(=O)c1ccc2nc(NC(=O)c3ccccc3-c3ccc(C(C)(C)CO)cc3)ccc2c1)c1ccccc1`, for which, in series [1], the fraction unbound is 0.023.

For the molecule `CNC(=O)[C@@H](NC(=O)c1ccc2nc(NC(=O)c3ccccc3-c3ccc(C(C)(C)C)cc3)ccc2c1)c1ccccc1`, in series [1], the fraction unbound was 0.038.

In turn, `CN(Cc1ccc(F)cc1)C(=O)[C@@H](NC(=O)c1ccc2nc(NC(=O)c3ccccc3-c3ccc(C(C)(C)C(=O)O)cc3)ccc2c1)c1ccccc1` returned a fraction unbound in series [1] of 0.0088.

Consider `CN(Cc1ccc(F)cc1)C(=O)[C@@H](NC(=O)c1ccc2nc(NC(=O)c3ccccc3-c3ccc(O)cc3)ccc2c1)c1ccccc1`, for which the fraction unbound in series [1] amounted to 0.0095.

In series [1], `CC(C)(CO)c1ccc(-c2ccccc2C(=O)Nc2ccc3cc(C(=O)N[C@H](C(=O)NCc4ccc(F)cc4)c4ccccc4)ccc3n2)cc1` came in with a fraction unbound of 0.0135.

`CNC(=O)[C@@H](NC(=O)c1ccc2nc(NC(=O)c3ccccc3-c3ccc(OC(C)C)cc3)ccc2c1)c1ccccc1` came in with a fraction unbound in series [1] of 0.16.

Broadly, the fraction unbound is the share of the substance not bound to proteins or other matrix.
